# Measured values pooled from the literature.
# Protocols differ between the studies behind these lines.
# Organism: Candida albicans
# Read-out: microbial growth
SMILES,method,strain,concentration,time,endpoint,value
N#Cc1c(-c2ccc(Cl)cc2Cl)c(C(N)=S)c(N)n(N)c1=O,well diffusion,ATCC10231,500 µg/mL,,inhibition zone,13 mm
COc1ccc(C2c3c(C)nn(-c4ccccc4)c3NN2C(=O)c2ccncc2)cc1 (centres unmarked),,MTCC183,,,MIC,16 µg/mL
O=C(C=Cc1ccc(O)c(O)c1)Oc1cccc2cccnc12,broth dilution,SC5314,,,MIC,16 µg/mL
Cc1nn(-c2ccccc2)c2c1C(c1ccco1)N(C(=O)c1ccncc1)N2 (centres unmarked),,MTCC183,,,MIC,> 100 µg/mL
COc1cc(Cc2cnc(N)nc2N)cc(OC)c1OC,broth dilution,SC5314,,,MIC,64 µg/mL
CN(C)c1ccc(-c2c(C(N)=O)c(N)n(N)c(=O)c2C#N)cc1,well diffusion,ATCC10231,500 µg/mL,,inhibition zone,12 mm
O=C1C(Br)=C(Br)C(=O)c2ccccc21,broth dilution,ATCC60193,,24 h,MIC,3.12 µg/mL
OC(Cn1cncn1)(Cn1cncn1)c1ccc(F)cc1F,broth dilution,SC5314,,,MIC,0.25 µg/mL
CC(=O)Oc1ccc(-c2c(C(N)=O)c(N)n(N)c(=O)c2C#N)cc1,well diffusion,ATCC10231,500 µg/mL,,inhibition zone,12 mm
CC1CCC(C(C)C)C(OC(=O)C=Cc2ccc(O)c(O)c2)C1 (centres unmarked),broth dilution,SC5314,,,MIC,8 µg/mL
CC(=O)N1CCN(c2ccc(OCC3COC(Cn4ccnc4)(c4ccc(Cl)cc4Cl)O3)cc2)CC1 (centres unmarked),well diffusion,ATCC10231,500 µg/mL,,inhibition zone,24 mm
Clc1ccccc1C(c1ccccc1)(c1ccccc1)n1ccnc1,,MTCC183,,,MIC,0.5 µg/mL
Cc1c(C(N)=O)c(N)n(N)c(=O)c1C#N,well diffusion,ATCC10231,500 µg/mL,,inhibition zone,12 mm
CC(C)=CCCC(C)=CC1c2c(C)nn(-c3ccccc3)c2NN1C(=O)c1ccncc1 (centres unmarked),,MTCC183,,,MIC,32 µg/mL
O=C(C=Cc1ccc(O)c(O)c1)OCc1ccccc1,broth dilution,SC5314,,,MIC,64 µg/mL
Cc1nn(-c2ccccc2)c2c1C(c1ccc(Cl)cc1)N(C(=O)c1ccncc1)N2 (centres unmarked),,MTCC183,,,MIC,0.25 µg/mL
COC1=CC(=O)c2ccccc2C1=O,broth dilution,ATCC60193,,24 h,MIC,25 µg/mL
